# A selection: hits, their analogues and other compounds. The true share with any hit is near 1.8%.
# Runt-SMMHC FRET – inhibitors of RUNX1 Runt–CBFb-SMMHC binding, primary screen, biochemical, FRET, Cerulean-Runt, Venus-CBFb-SMMHC, uHTS. actives 0.74% (n = 220,000). Cerulean-Runt/Venus-CBFb-SMMHC FRET ratio 530/480, 1 h. inhibition, % at 20 µM;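 active = mean inhibition across duplicate retests at 20 µM reaching about 50%, limit read from the data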;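 also: 0% = DMSO wells and 100% = wells with excess untagged CBFb-SMMHC; inhibitors lower the FRET ratio by blocking Runt binding to CBFb-SMMHC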
# Target sequence (Q01196 whole entry, looked up): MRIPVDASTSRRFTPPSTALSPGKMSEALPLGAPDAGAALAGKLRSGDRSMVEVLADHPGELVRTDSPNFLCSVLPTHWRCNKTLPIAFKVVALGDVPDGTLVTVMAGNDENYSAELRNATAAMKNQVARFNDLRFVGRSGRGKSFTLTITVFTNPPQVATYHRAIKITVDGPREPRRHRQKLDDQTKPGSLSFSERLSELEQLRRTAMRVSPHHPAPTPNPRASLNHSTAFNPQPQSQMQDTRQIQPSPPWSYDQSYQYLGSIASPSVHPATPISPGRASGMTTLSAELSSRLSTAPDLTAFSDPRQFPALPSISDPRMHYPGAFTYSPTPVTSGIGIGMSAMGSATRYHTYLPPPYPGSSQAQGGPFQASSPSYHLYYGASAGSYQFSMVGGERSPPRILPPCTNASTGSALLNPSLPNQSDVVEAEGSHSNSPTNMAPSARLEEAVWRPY
# Target sequence (Q13951 whole entry, looked up): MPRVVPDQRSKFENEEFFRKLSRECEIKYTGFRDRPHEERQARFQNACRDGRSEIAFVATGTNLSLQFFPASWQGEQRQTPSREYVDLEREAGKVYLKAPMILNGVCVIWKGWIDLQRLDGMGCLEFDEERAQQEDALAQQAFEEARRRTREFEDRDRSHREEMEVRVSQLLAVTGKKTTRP
# RanGTP-Imp inh – inhibitors of RanGTP-importin-beta interaction, primary screen, biochemical, FRET, CFP-Ran, YFP-importin-beta, homogeneous; cell-free CFP-Ran/YFP-importin-beta FRET ratio; inhibition, % (no concentration beside the values); actives 1.1% (n = 300,000);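 active = more than half of the replicate wells show a fall in the fluorescence ratio signal beyond about 16%, limit read from the data, passing the limit was not always enough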;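 also: 0% = DMSO wells and 100% = Ran loaded with GDP instead of GTP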
# Hck-Nef inh – inhibitors of Nef-activated human Hck kinase, primary screen, biochemical, Z-Lyte FRET, 384-well, Hck-YEEI; Tyrosine-protein kinase HCK (Homo sapiens), P08631; Recombinant Hck-YEEI plus Nef, Z-Lyte FRET kinase assay; inhibition, % at 20 µM; actives 0.68% (n = 220,000); AID 463187, 2010;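 active = Hck-Nef kinase inhibition above about 50%, limit read from the data; inactive = inhibition below that limit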;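 also: 0% = DMSO with Hck plus Nef and 100% = Hck alone without Nef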
# Runt-CBFb FRET – inhibitors of RUNX1 Runt–CBFb binding, primary screen, biochemical, FRET, Cerulean-Runt, Venus-CBFb, uHTS; Runt-related transcription factor 1 (Homo sapiens) + Core-binding factor subunit beta …; Cerulean-Runt/Venus-CBFb FRET ratio 530/480, 1 h; inhibition, % at 20 µM; actives 0.46% (n = 220,000);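 active = inhibition over about 50% at 20 µM in the single-dose screen, limit read from the data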;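 also: 0% = DMSO wells and 100% = excess unlabeled CBFb competitor control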
#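 test system = Cerulean-Runt domain fusion protein, energy donor | probe or stimulus = Venus-CBFb binding partner, 100 nM | incubation = two 1 h room-temperature incubations shielded from light | detection = fluorescence energy transfer, 422 nm excitation, 530/480 nm emission | measure = loss of energy transfer signal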
# Numbers without * were called inactive; ? = inconclusive; / = not tested or not shown.
SMILES,Runt-SMMHC FRET,RanGTP-Imp inh,Hck-Nef inh,Runt-CBFb FRET
CCc1ccc(C(=O)/C=C2\Sc3ccccc3NC2=O)cc1,6,-1,7,32
CCn1nc(NC(=O)c2cccnc2)c2cc3cccc(C)c3nc21,-22,-18,6,11
COc1cc(C2=NOC(C(=O)Nc3cc(C)on3)C2)cc(OC)c1OC (configuration not stated),-2,20*,7,9
Cc1csc(NC(=O)CSc2nc(C)cs2)n1,-7,4,7,1
C=CCOc1ccc(C2C(C#N)=C(N)N(Nc3ccccc3)C3=C2C(=O)CC(C)(C)C3)cc1OC (configuration not stated),94*,7,8,37
CCOc1ccc(CN2CCN(Cc3cc4ccccc4[nH]3)CC2CCO)cc1 (configuration not stated),-7,21*,17,4
CCOc1ccc2nc(N3CCOCC3)nc(C)c2c1,79*,58*,41,74*
CNC(=O)c1c(NC(=O)c2ccc(S(=O)(=O)N3CCCCC3)cc2)sc2c1CCN(C(C)C)C2,/,93*,/,/
CC(CCc1ccccc1)NC(=O)COC(=O)c1ccc(NC(N)=O)cc1 (configuration not stated),/,-1,/,/
COc1cc2ncnc(NCCc3ccccc3)c2cc1OC,-5,1,59*,1
CN(Cc1ccccc1)C(=O)Cn1cccc1C(=O)c1ccccc1,3,70*,-15,1
CCCc1c(C)c(C#N)c2nc3ccccc3n2c1NCCCN1CCOCC1,54*,9,16,20
CCCCCCNc1c([N+](=O)[O-])c(=O)sc2ccccc12,-4,147*,-4,0
COC(=O)/C(=C1/Oc2ccc(C)cc2S1)C(F)(F)F,3,?,-3,2
CC(C)(C)NCCOc1ccc2ccccc2c1,-4,32*,3,2
Cn1c2c(c(=O)n(C)c1=O)NC1(N2)C(=O)Nc2ccccc21 (configuration not stated),-7,37*,12,1
CCOC(=O)c1c2ccc(OCC(=O)NN)cc2n2ccccc12,86*,66*,-3,21
CC(Sc1nnnn1-c1ccc(O)cc1)C(=O)NC1CCCCC1C (configuration not stated),/,6,/,/
CCOc1cc(/C=C(/C#N)c2nc3ccccc3[nH]2)ccc1OCc1ccc(C(=O)O)o1,26,0,64*,15
CCOC(=O)c1nn(-c2ccccc2Cl)c(=O)cc1OCC(=O)Nc1cccc(OC)c1,/,-3,/,/
COc1ccc(NC2CCCN(C(=O)c3ccccc3C(F)(F)F)C2)cc1 (configuration not stated),/,-4,/,/
NC(=O)c1sc2nc3c(c(-c4ccco4)c2c1N)CCCC3,-23,1,1,8
O=C(Cc1cn2ccsc2n1)Nc1nc2c(s1)CN(Cc1ccccc1)CC2,77*,11,7,47
CC(C)CC1NC(=S)N(C2CCCCC2)C1=O (configuration not stated),-5,-3,-1,0
CCOC(=O)CNS(=O)(=O)c1ccc2c3c(cccc13)C(=O)N2CC,86*,21*,-53,0
SMILES,Runt-SMMHC FRET,RanGTP-Imp inh,Hck-Nef inh,Runt-CBFb FRET
O=C(CCC1CCCCC1)NCCN1C2=NC[C@H](Cc3ccc(O)cc3)N2C[C@H]1Cc1ccc(O)cc1,-6,16*,0,0
Cn1c(=O)c2sccc2n2c(CCCC(=O)NCCc3ccccc3)nnc12,/,5,/,/
COc1cccc(-c2cn3nc(C)c(C)nc3n2)c1,-5,?,12,-4
O=C(CCN1CCC(c2ccc(Cl)s2)=N1)c1ccc(Cl)s1,-9,16*,1,-9
CC1CCCN(S(=O)(=O)c2ccc(C(=O)Nc3sc4c(c3C(N)=O)CCN(C)C4)cc2)C1 (configuration not stated),/,29*,/,/
Nc1c(N)c2ccccc2oc1=O,-12,20*,2,2
O=C(NCc1cccnc1)c1ccc(Cl)c(S(=O)(=O)Nc2ccccc2C(=O)NCc2cccnc2)c1,-1,-2,25,1
CC(C)(C)NC(=O)CSc1nnc(C2CC2)n1-c1ccccc1,2,52*,23,-1
CN1Cc2sc(N)c(C#N)c2CC1(C)C,82*,117*,7,89*
CSc1ccc(CN2CCCC(N3CCN(c4ccccc4)CC3)C2)cc1 (configuration not stated),/,-8,/,/
CCOc1ccc(N(CC(=O)N2CCOCC2)S(=O)(=O)c2ccc(F)cc2)cc1,/,1,/,/
CCc1nnc(NC(=O)c2sc3nc4c(cc3c2N)CCCCCC4)s1,61*,8,45,30
CCc1ccc(OCC(=O)N(Cc2cccs2)C2CCS(=O)(=O)C2)cc1 (configuration not stated),/,4,/,/
Cc1cc(=O)oc2cc(OC(=O)c3nn(C(C)C)c(=O)c4ccccc34)ccc12,90*,2,19,42
Cn1c(=O)c2nc(NCc3ccccc3)cnc2n(C)c1=O,38,75*,3,12
CC(C)[C@H](NC(=O)c1cccc(CN(Cc2ccccc2)C(=O)/C=C/c2ccccc2)c1)C(=O)O,/,8,/,/
Cn1cccc1CC(=O)NNC(=S)NC(=O)c1ccc(F)cc1,-4,5,-6,11
NC(=S)c1cc2ccc(O)cc2oc1=O,82*,147*,19,9
COc1ccc(C/C(C)=N\NC(=O)c2cn(C)c3ccccc23)cc1OC,0,10,16,1
CCOC(=O)c1sc(Nc2nc3c(OC)cccc3s2)cc1C,92*,10,23,41
CCCn1nc(NC(=O)C(C)(C)C)c2cc3cc(OC)ccc3nc21,/,67*,/,/
CCN(CC)c1ccc2c(c1)OC(N)=C(C#N)C2c1cccnc1 (configuration not stated),-194,-127,-4,/
CCc1cc2c3c(c(=O)oc2cc1O)CCCC3,144*,?,91*,96*
Cc1nc2nc(-c3ccccc3)cn2nc1C,60*,111*,0,46
Cc1ccccc1NS(=O)(=O)c1ccc(C(=O)NCCCN2CCCC2=O)cc1,/,2,/,/
SMILES,Runt-SMMHC FRET,RanGTP-Imp inh,Hck-Nef inh,Runt-CBFb FRET
Cc1nc(N)sc1-c1csc(Nc2cccc(O)c2)n1,/,-3,/,/
Cc1nnc(SCc2nc3sc4c(c3c(=O)[nH]2)CCCC4)[nH]c1=O,-12,4,8,0
COc1cc(C2C(C#N)=C(N)Oc3cc(N)ccc32)cc(OC)c1OC (configuration not stated),81*,/,4,35
Cn1c(=O)n(C)c2cc(/C=N/NC(=O)c3ccncc3)ccc21,-1,1,25,0
CCC(C)NC(=O)CCC(=O)Nc1ccc2nc(N3CCOCC3)cc(C)c2c1 (configuration not stated),3,-1,3,/
O=C(Oc1ccc2c(-c3ccccc3)cc(=O)oc2c1)c1cccs1,-5,0,4,-4
CSc1cccc(CN2CCC(n3nccc3NC(=O)C3CC3)CC2)c1,/,0,/,/

# Compound activity (PubChem)
